Results published in paper PMC5710753 (Biochemical pharmacology, 2017).
Read-outs that look alike come from different tables or passages of the source. Each block holds one compound with its values, some of them ahead of it.

Columns and labels:
[1] = format: in vivo, cynomolgus monkeys; conditions: for time of maximal plasma level: after S230 30 mg/kg oral gavage
Procedure, shortened: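 Three monkeys were gavaged with 30 mg/kg (4.4 mL/kg) of an ethanol stock diluted into 10 volumes of 20 mM NaHCO3. Heparinized blood was taken predose and at 1–24 h, and plasma was stored at −80 °C. Plasma was treated with MeOH and an indole internal standard, then C18 solid-phase extracted. Quantitation used RP-HPLC-UV (60–80% MeOH, 0.02% HOAc) by peak-area ratio to the internal standard, with identities confirmed by LC-MS/MS.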

OXE receptor [2] = target: T1, OXE receptor (Homo sapiens, UniProt Q8TDS5); conditions: S230 vs R230; cited from earlier work
OXE receptor [3] = target: T1, OXE receptor; assay: Inhibition of 5-oxo-ETE-induced calcium mobilization in human neutrophils; format: cell-based
Procedure, shortened: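 Neutrophils isolated by dextran sedimentation and Ficoll-Paque centrifugation, loaded with indo-1 AM and held in a cuvette at 37 °C. Once baseline fluorescence was stable, the test compound was added, then 10 nM 5-oxo-ETE 2 min later, then digitonin (0.1% final) 1 min after that. Calcium response was read by spectrofluorometry.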

[4] = Incubation with plasma or intact leukocytes; format: in vitro ADME
[5] = oral racemic 230; cited from earlier work
OXE receptor [6] = conditions: feline; cited from earlier work
OXE receptor [7] = conditions: cited from earlier work
[8] = monkey liver microsomes + NADPH; cited from earlier work

T1 sequence (Q8TDS5 whole entry): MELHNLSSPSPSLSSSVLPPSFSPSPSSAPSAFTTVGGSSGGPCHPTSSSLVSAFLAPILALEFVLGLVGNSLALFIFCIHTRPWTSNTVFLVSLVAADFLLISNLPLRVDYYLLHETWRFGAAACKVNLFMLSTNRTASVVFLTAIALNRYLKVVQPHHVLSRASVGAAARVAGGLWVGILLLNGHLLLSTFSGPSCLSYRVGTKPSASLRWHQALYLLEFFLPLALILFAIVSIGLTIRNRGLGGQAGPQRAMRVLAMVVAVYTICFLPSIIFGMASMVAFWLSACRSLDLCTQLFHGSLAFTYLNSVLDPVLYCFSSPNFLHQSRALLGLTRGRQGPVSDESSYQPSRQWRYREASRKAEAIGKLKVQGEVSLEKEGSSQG

time of maximal plasma level [1]: ≤ 4 h
SMILES: CC(O)CCCCc1c(C(=O)C[C@H](C)CC(=O)O)c2cc(Cl)ccc2n1C (stereo partly drawn) [ω2-OH-S230, (3S)-5-(5-chloro-2-(5-hydroxyhexyl)-1-methyl-1H-indol-3-yl)-3-methyl-5-oxopentanoate]

plasma concentration ([1]; 8 h after S230 30 mg/kg oral): greater than 1.5 μM | maximal plasma concentration ([1]; S230 30 mg/kg oral gavage, at 1 h): 32 µM | time of maximal plasma level [1]: ≤ 1 h | plasma level as % of maximal concentration ([1]; by 4 h after S230 30 mg/kg oral): about 11% | plasma level as % of maximal concentration ([1]; by 8 h after S230 30 mg/kg oral): 5%
SMILES: CCCCCCc1c(C(=O)C[C@H](C)CC(=O)O)c2cc(Cl)ccc2n1C [S230, (S)-5-(5-chloro-2-hexyl-1-methyl-1H-indol-3-yl)-3-methyl-5-oxopentanoate]
potency relative to the R-enantiomer (R230) (OXE receptor [2]): over 400 times

IC50 (OXE receptor [3]): 1600 ± 300 nM | Tmax ([1]; female, cynomolgus monkey, plasma, po, 30 mg/kg): ≤ 1 h
SMILES: CCCCC[C@H](O)c1c(C(=O)C[C@H](C)CC(=O)O)c2cc(Cl)ccc2n1C [y1, (S)-5-(5-chloro-2-((S)-1-hydroxyhexyl)-1-methyl-1H-indol-3-yl)-3-methyl-5-oxopentanoic acid]

IC50 (OXE receptor [3]): > 10000 nM | peak area relative to the area of metabolite e ([1]; all time points, plasma after S230 30 mg/kg oral, RP-HPLC): about 3%
SMILES: CCCCC[C@@H](O)c1c(C(=O)C[C@H](C)CC(=O)O)c2cc(Cl)ccc2n1C [x2, (S)-5-(5-chloro-2-((R)-1-hydroxyhexyl)-1-methyl-1H-indol-3-yl)-3-methyl-5-oxopentanoic acid]

formation of α-hydroxylation products [4]: Neither did we detect such products
SMILES: CCCCCCc1c(C(=O)CC(C)CC(=O)O)c2cc(Cl)ccc2n1C (stereo not shown) [compound 230, 5-(5-chloro-2-hexyl-1-methyl-1H-indol-3-yl)-3-methyl-5-oxopentanoate]
maximal plasma concentration [5]: 87 µM | antagonist activity in cats (OXE receptor [6]): only a weak antagonist | antagonist activity in vitro in monkeys (OXE receptor [7]): potent OXE receptor antagonist | formation of α-OH-230 [8]: did not detect α-OH-230
